In brackets after ≈: the same amount, converted by molar mass.
What was measured:
[1] = system: Mycobacterium tuberculosis; experiment: (§1) Antimycobacterial activity against isoniazid/rifampicin/ethambutol/pyrazinamide/streptomycin/kanamycin/para-aminosalicylic acid/prothionamide multidrug-resistant Mycobacterium tuberculosis assessed as inhibition of bacterial growth under 7H9 medium condition after 7 to 14 days in presence of tylo-xapol by broth microdilution method; type: functional; conditions: time 7-14 day
In short: (§2)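 Clinical MDR/XDR Mtb strains tested by broth microdilution in GAST or 7H9 with tyloxapol (0.05%), BSA fraction V (5 g/L) and NaCl (0.8 g/L) plus a carbon source. Compounds were dosed from DMSO stocks against DMSO vehicle controls. Inoculum was 10⁴-10⁵ cells per assay, with growth monitored at days 7 and 14. MIC is the concentration causing >99% inhibition.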

[2] = system: Mycobacterium tuberculosis; experiment: as §1, with “days” for “days in presence of tylo-xapol”; type: functional; conditions: time 7-14 day; in short: as §2
[3] = system: Mycobacterium tuberculosis; experiment: as §1, with “GAST” for “7H9”, “days” for “days in presence of tylo-xapol”; type: functional; conditions: time 7-14 day; in short: as §2
[4] = system: Mycobacterium tuberculosis; experiment: Antimycobacterial activity against isoniazid/rifampicin/ethambutol/kanamycin/ofloxacin multidrug-resistant Mycobacterium tuberculosis assessed as inhibition of bacterial growth under 7H9 medium condition after 7 to 14 days by broth microdilution method; type: functional; conditions: time 7-14 day; in short: as §2
[5] = system: Mycobacterium tuberculosis; experiment: Antimycobacterial activity against isoniazid/rifampicin/ethambutol/kanamycin/ofloxacin multidrug-resistant Mycobacterium tuberculosis assessed as inhibition of bacterial growth under GAST medium condition after 7 to 14 days by broth microdilution method; type: functional; conditions: time 7-14 day; in short: as §2
[6] = system: Mycobacterium tuberculosis; experiment: Antimycobacterial activity against isoniazid/rifampicin/ethambutol/para-aminosalicylic acid extensively drug-resistant Mycobacterium tuberculosis assessed as inhibition of bacterial growth under 7H9 medium condition after 7 to 14 days by broth microdilution method; type: functional; conditions: time 7-14 day; in short: as §2
[7] = system: Mycobacterium tuberculosis; experiment: Antimycobacterial activity against isoniazid/rifampicin/ethambutol/para-aminosalicylic acid extensively drug-resistant Mycobacterium tuberculosis assessed as inhibition of bacterial growth under GAST medium condition after 7 to 14 days by broth microdilution method; type: functional; conditions: time 7-14 day; in short: as §2
[8] = system: Mycobacterium tuberculosis; experiment: Antimycobacterial activity against isoniazid/rifampicin/ethambutol/streptomycin/ofloxacin/para-aminosalicylic acid/prothionamide multidrug-resistant Mycobacterium tuberculosis assessed as inhibition of bacterial growth under 7H9 medium condition after 7 to 14 days by broth microdilution method; type: functional; conditions: time 7-14 day; in short: as §2
[9] = system: Mycobacterium tuberculosis; experiment: Antimycobacterial activity against isoniazid/rifampicin/ethambutol/streptomycin/ofloxacin/para-aminosalicylic acid/prothionamide multidrug-resistant Mycobacterium tuberculosis assessed as inhibition of bacterial growth under GAST medium condition after 7 to 14 days by broth microdilution method; type: functional; conditions: time 7-14 day; in short: as §2
[10] = target: T1, Long-chain-fatty-acid--AMP ligase FadD32 (Mycobacterium tuberculosis (strain ATCC 25618 / H37Rv), UniProt O53580); experiment: Inhibition of Mycobacterium tuberculosis H37Rv FAAL32 expressed in Escherichia coli BL21(DE3) cells incubated for 2 hrs in presence of [C14] fatty acid by SDS-PAGE analysis; conditions: read-out: Ki(app)
T1 sequence (O53580 whole entry): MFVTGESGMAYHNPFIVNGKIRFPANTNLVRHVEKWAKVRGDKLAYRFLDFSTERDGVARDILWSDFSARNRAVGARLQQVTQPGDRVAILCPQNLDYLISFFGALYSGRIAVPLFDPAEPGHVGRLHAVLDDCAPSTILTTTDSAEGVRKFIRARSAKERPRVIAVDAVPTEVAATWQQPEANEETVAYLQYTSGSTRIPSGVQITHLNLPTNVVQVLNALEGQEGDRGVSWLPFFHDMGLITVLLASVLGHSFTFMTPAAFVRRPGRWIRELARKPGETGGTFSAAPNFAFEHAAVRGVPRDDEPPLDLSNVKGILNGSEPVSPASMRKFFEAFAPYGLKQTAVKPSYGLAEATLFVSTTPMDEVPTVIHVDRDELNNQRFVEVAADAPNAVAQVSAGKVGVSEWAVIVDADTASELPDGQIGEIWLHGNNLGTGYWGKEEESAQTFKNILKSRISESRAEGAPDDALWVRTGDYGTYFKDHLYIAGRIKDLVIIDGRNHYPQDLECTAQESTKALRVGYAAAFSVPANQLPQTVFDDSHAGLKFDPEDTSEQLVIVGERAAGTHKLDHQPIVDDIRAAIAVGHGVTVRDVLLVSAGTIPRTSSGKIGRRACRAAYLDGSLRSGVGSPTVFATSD

SMILES: CCCCCCCCCCCCCC(=O)NS(=O)(=O)OC[C@H]1O[C@@H](n2cnc3c(N)ncnc32)[C@H](O)[C@@H]1O
- MIC [1]: 12.5 µM
- MIC [2]: 25 µM (≈ 13.9 µg/mL)
- MIC [3]: 12.5 µM (≈ 6.96 µg/mL)
- MIC [4]: 3.13 µM (≈ 1.74 µg/mL)
- MIC [5]: 6.25 µM (≈ 3.48 µg/mL)
- MIC [6]: 6.25 µM (≈ 3.48 µg/mL)
- MIC [7]: 6.25 µM (≈ 3.48 µg/mL)
- MIC [8]: 12.5 µM (≈ 6.96 µg/mL)
- MIC [9]: 12.5 µM (≈ 6.96 µg/mL)

SMILES: Nc1ncnc2c1ncn2[C@@H]1O[C@H](COS(=O)(=O)NC(=O)CCCCCCCCCCOc2ccccc2)[C@@H](O)[C@H]1O
- MIC [1]: 12.5 µM
- MIC [2]: 12.5 µM (≈ 7.58 µg/mL)
- MIC [3]: 6.25 µM (≈ 3.79 µg/mL)
- MIC [4]: 12.5 µM (≈ 7.58 µg/mL)
- MIC [6]: 12.5 µM (≈ 7.58 µg/mL)
- MIC [8]: 50 µM (≈ 30.3 µg/mL)
- MIC [9]: 625 µM (≈ 379 µg/mL)

SMILES: CCCCCCCCCCCCOP(=O)(O)OC[C@H]1O[C@@H](n2cnc3c(N)ncnc32)[C@H](O)[C@@H]1O
- Ki [10]: 110 nM

SMILES: C=CCCCCCCCCC(=O)NS(=O)(=O)OC[C@H]1O[C@@H](n2cnc3c(N)ncnc32)[C@H](O)[C@@H]1O
- MIC [1]: 6.25 µM
- MIC [2]: 50 µM (≈ 25.6 µg/mL)
- MIC [3]: 3.13 µM (≈ 1.6 µg/mL)
- MIC [4]: 625 µM (≈ 320 µg/mL)
- MIC [5]: 3.13 µM (≈ 1.6 µg/mL)
- MIC [6]: 12.5 µM (≈ 6.41 µg/mL)
- MIC [7]: 3.13 µM (≈ 1.6 µg/mL)
- MIC [8]: 25 µM (≈ 12.8 µg/mL)
- MIC [9]: 3.13 µM (≈ 1.6 µg/mL)

SMILES: CCCCCCCCCOCC(=O)NS(=O)(=O)OC[C@H]1O[C@@H](n2cnc3c(N)ncnc32)[C@H](O)[C@@H]1O
- MIC [1]: 12.5 µM
- MIC [2]: 12.5 µM (≈ 6.63 µg/mL)
- MIC [3]: 1.56 µM (≈ 0.828 µg/mL)
- MIC [4]: 6.25 µM (≈ 3.32 µg/mL)
- MIC [5]: 0.39 µM (≈ 0.207 µg/mL)
- MIC [6]: 6.25 µM (≈ 3.32 µg/mL)
- MIC [7]: 0.78 µM (≈ 0.414 µg/mL)
- MIC [8]: 50 µM (≈ 26.5 µg/mL)
- MIC [9]: 6.25 µM (≈ 3.32 µg/mL)

SMILES: NNC(=O)c1ccncc1 [ISONIAZID]
- MIC [1]: 2 µM
- MIC [2]: 2 µM (≈ 0.274 µg/mL)
- MIC [3]: > 8 µM
- MIC [4]: 2 µM (≈ 0.274 µg/mL)
- MIC [5]: 4 µM (≈ 0.549 µg/mL)
- MIC [6]: 2 µM (≈ 0.274 µg/mL)
- MIC [7]: 4 µM (≈ 0.549 µg/mL)
- MIC [8]: 8 µM (≈ 1.1 µg/mL)
- MIC [9]: 8 µM (≈ 1.1 µg/mL)

SMILES: [N-]=[N+]=NCCCCCCCCCCCC(=O)NS(=O)(=O)OC[C@H]1O[C@@H](n2cnc3c(N)ncnc32)[C@H](O)[C@@H]1O
- MIC [1]: 6.25 µM
- MIC [2]: 50 µM (≈ 28.5 µg/mL)
- MIC [3]: 3.13 µM (≈ 1.78 µg/mL)
- MIC [4]: 625 µM (≈ 356 µg/mL)
- MIC [5]: 3.13 µM (≈ 1.78 µg/mL)
- MIC [6]: 12.5 µM (≈ 7.12 µg/mL)
- MIC [7]: 3.13 µM (≈ 1.78 µg/mL)
- MIC [8]: 25 µM (≈ 14.2 µg/mL)
- MIC [9]: 625 µM (≈ 356 µg/mL)

SMILES: CCCCCCCCCCCC(=O)NS(=O)(=O)OC[C@H]1O[C@@H](n2cnc3c(N)ncnc32)[C@H](O)[C@@H]1O
- MIC [1]: 12.5 µM
- MIC [2]: 12.5 µM (≈ 6.61 µg/mL)
- MIC [3]: 25 µM (≈ 13.2 µg/mL)
- MIC [4]: 6.25 µM (≈ 3.3 µg/mL)
- MIC [5]: 3.13 µM (≈ 1.65 µg/mL)
- MIC [6]: 6.25 µM (≈ 3.3 µg/mL)
- MIC [7]: 6.25 µM (≈ 3.3 µg/mL)
- MIC [8]: 12.5 µM (≈ 6.61 µg/mL)
- MIC [9]: 12.5 µM (≈ 6.61 µg/mL)

Source: ChEMBL document CHEMBL4765357, “Development of small-molecule inhibitors of fatty acyl-AMP and fatty acyl-CoA ligases in Mycobacterium tuberculosis” (Eur J Med Chem, 2020)
